Assay outcomes deposited in PubChem BioAssay by The Scripps Research Institute Molecular Screening Center.
Sampled rows, rich in hits. Any-hit rate of the full collection: about 4.3%.
TAAR1 agonist = human TAAR1 agonists, primary screen, Fluo-8 calcium fluorescence, CHO RD-HGA16 cells. activation, % at 3 µM. 0.99% of 360,000 active. vehicle wells 0%, saturating PEA agonist 100%. Trace amine-associated receptor 1 (Homo sapiens), Q96RJ0;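 active = activation above the mean activation of all test compounds in the run plus 3 SD, cut at about 38% in these data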
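Signal – calcium-sensitive Fluo-8 signal, excitation 470-495, emission 515-575 nm · System – RD-HGA16 (CHO) cells co-expressing Gα16 and hTAAR1 · Incubation – 17-24 h seeding, 75 min 37 °C dye, 30 min RT · Compound dosing – 3 µM single concentration · Repeats – no replicates (n 1)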
CHO parental Ca = ATP-evoked calcium signal inhibitors, parental CHO, primary screen, counter-screen for OX1R antagonist project, cell-based, fluorescence, Fluo-8 calcium dye; parental CHO-K1, ATP-induced calcium, Fluo-8 fluorescence; inhibition, % at 5.6 µM; 0.63% of 330,000 active; AID 463079, 2010;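 active = inhibition above that plate's mean sample inhibition plus 3 SD, cut at about 26% in these data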;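 also: 0% = ATP-challenged DMSO wells and 100% = DMSO wells without ATP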
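Material: parental CHO cells / Compound: single nominal dose of 5.6 µM per compound / Signal: Fluo-8 fluorescence / Replicates: singlicate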
OX1R antag-1 = antagonists of human orexin 1 receptor (OX1R); Orexin/Hypocretin receptor type 1 (Homo sapiens), O43613; OX1R-expressing cells, FRET antagonist read-out; inhibition, % at 6.6 µM; 1.8% of 330,000 active; in the data active = inhibition mostly above about 38%, no sharp cut-off; inactive = mostly below about 40%;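 also: 0% = agonist challenge alone and 100% = reference antagonist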
GalR3 antagonist = GalR3 antagonists in HEK293 cells, primary screen, cell-based, fluorescence readout | HEK293 GalR3-CNG cAMP membrane potential fluorescence; galR3 body fused to GalR1 C-terminus | inhibition, % at 3 µM | 0.44% of 360,000 active | AID 651719, 2012;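 active = inhibition above the screen-wide average plus 3 SD, cut at about 13% in these data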;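 also: forskolin and galanin both at EC90 stimulate the cells; cAMP rise reported by CNG channel membrane potential dye signal; 0% = forskolin plus galanin with DMSO and 100% = forskolin alone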
Target sequence (O60755 1-299 limits assumed): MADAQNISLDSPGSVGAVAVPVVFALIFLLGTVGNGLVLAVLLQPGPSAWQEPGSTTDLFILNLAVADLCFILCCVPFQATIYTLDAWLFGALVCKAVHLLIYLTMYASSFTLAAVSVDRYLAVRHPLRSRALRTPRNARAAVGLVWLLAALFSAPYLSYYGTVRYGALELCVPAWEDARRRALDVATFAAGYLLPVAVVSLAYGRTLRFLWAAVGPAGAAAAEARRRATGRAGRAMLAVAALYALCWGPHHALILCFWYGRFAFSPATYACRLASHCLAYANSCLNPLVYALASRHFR
TAAR1 antagonist = human TAAR1 antagonists, primary screen, Fluo-8 calcium fluorescence, CHO RD-HGA16 cells; 1.5% of 360,000 active; Trace amine-associated receptor 1 (Homo sapiens), Q96RJ0; antagonist; inhibition, % at 3 µM;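 active = inhibition above a per-plate cutoff, the mean inhibition of test compounds on that plate plus 3 SD, cut at about 49% in these data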;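 also: 0% = DMSO plus EC80 beta-PEA response and 100% = DMSO alone without agonist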
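System: CHO RD-HGA16 cells bearing hTAAR1. Reagent: EC80 β-phenethylamine stimulus. Schedule: seeding 17-24 h prior, 75-min 37 °C, 30-min RT dye loading. Signal: Fluo-8 intracellular calcium dye fluorescence, real-time kinetic reads. Read-out: % inhibition from peak post-agonist over basal fluorescence ratio. Benchmarks: vehicle wells and EC80 agonist wells. Replicates: n of 1.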
OX1R antag-2 = OX1R (HCRTR1) antagonists, primary screen, fluorescence, CHO/OX1R cells, Fluo-8 calcium, orexin A | Orexin/Hypocretin receptor type 1 (Homo sapiens), O43613 | Fluo-8 calcium fluorescence | inhibition, % at 5 µM | 0.43% of 330,000 active;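 active = inhibition above its plate's threshold, mean inhibition of all tested compounds on the plate plus 3 SD, cut at about 37% in these data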;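 also: 0% = orexin A challenge wells and 100% = SB-334867-A antagonist wells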
TAAR1 nonsel count = nonselective antagonists in TAAR1 counter-screen cells, counter-screen for hTAAR1 antagonist project, cell-based, fluorescence, calcium. shares compounds with TAAR1 antagonist. counterscreen cell line, antagonist mode. inhibition, % at 3 µM. AID 651780, 2012. 77% of 2,400 active; in the data active = inhibition above about 22%;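 also: CHO-Ga16 host cells stimulated with ATP at an EC80 level; 0% = agonist EC80 plus vehicle and 100% = vehicle without agonist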
TAAR1 antag conf = human TAAR1 antagonists, retest of hits, confirmation, cell-based, fluorescence; shares compounds with TAAR1 antagonist; TAAR1-expressing cells, fluorescence antagonist read-out; inhibition, % at 3 µM; 40% of 2,400 active; in the data active = inhibition above about 49%;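 also: CHO-Ga16 host cells challenged with agonist PEA near its EC80; 0% = agonist at EC80 plus vehicle and 100% = vehicle with no agonist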
Ga16 nonsel ag = calcium activation in Ga16-expressing cells, counter-screen for TAAR1 antagonist project, cell-based, fluorescence | shares compounds with TAAR1 antagonist | agonist counterscreen | activation, % at 3 µM | 18% of 2,400 active | AID 651953, 2012; in the data active = activation above about 12%;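 also: 0% = vehicle wells and 100% = saturating stimulus response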
TAAR1 ag counter = TAAR1 activation by candidate antagonists – cell-based, fluorescence, counter-screen for TAAR1 antagonist project. activation, % at 3 µM. 2% of 2,400 active. hTAAR1 cell line, agonist mode. shares compounds with TAAR1 antagonist. AID 651955, 2012; in the data active = activation above about 37%;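 also: CHO cells stably expressing TAAR1 with calcium dye readout; 0% = DMSO vehicle and 100% = full agonist response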
Numbers without * were called inactive; · = not tested or not shown.

SMILES	TAAR1 agonist	CHO parental Ca	OX1R antag-1	GalR3 antagonist	TAAR1 antagonist	OX1R antag-2	TAAR1 nonsel count	TAAR1 antag conf	Ga16 nonsel ag	TAAR1 ag counter
CCN1CCN(CCCNC(=O)CN2C(=O)c3cccnc3Oc3ccc(Cl)cc32)CC1	0	-1	11	-7	-10	-7	·	·	·	·
Cc1n[nH]c(C)c1NC(=O)CN1CCN(S(=O)(=O)c2ccc(C(F)(F)F)cc2)CC1	3	·	·	-2	1	·	·	·	·	·
COc1ccc(SCC(=O)c2cc(C)c(OC(=S)N(C)C)c(C)c2)cc1	8	35	32	3	74*	-6	31*	46	4	5
O=C(NCCCN1CCOCC1)c1ccccc1N1C(=O)[C@@H]2Cc3c([nH]c4ccccc34)C(c3cccc(Cl)c3)N2C1=O (some centres not stated)	18	-8	2	-7	71*	-17	47*	70*	23*	27
COC(=O)c1cccc(NC(=O)c2ccc3c(c2)C(=O)N(C(C)(C)C)C3=O)c1	11	-6	12	-5	65*	-33	38*	63*	9	6
N#Cc1nc(Nc2cccc(Cl)c2)c2ncn(C3CCCC3)c2n1	19	-29	7	-2	75*	-14	22*	32	2	2
CCCCn1c(N)c(N(CCOC)C(=O)CN(C)S(=O)(=O)c2ccc(F)cc2)c(=O)[nH]c1=O	3	-1	20	-2	-5	-22	·	·	·	·
COc1cc(NC(=S)Nc2cccc(C)n2)cc(OC)c1OC	3	-16	20	-2	-3	-21	·	·	·	·
CC1CCCN(c2ccc(C(=O)Nc3ccc4c(c3)OCO4)cc2[N+](=O)[O-])C1 (configuration not stated)	0	-26	58	-2	70*	6	25*	73*	7	8
O=C(OCc1ccccc1)N1CCC2CC1c1cc(-c3ccc4c(c3)OCO4)ccc12 (configuration not stated)	0	·	·	-6	-1	·	·	·	·	·
CNC(=O)/C(C#N)=C/c1ccc(OCCOc2ccccc2)cc1	4	·	·	5	-7	·	·	·	·	·
N#Cc1ccc(NC(=O)Nc2cccc(C#N)c2)cc1	13	·	·	-2	-5	·	·	·	·	·
CCOC(=O)c1cnc2ccc(C)cc2c1Nc1ccc(N2CCOCC2)cc1	10	-5	17	-3	61*	-27	30*	58*	13*	19
COc1cccc(NC(=S)N2CCc3cc(OC)c(OC)cc3C2)c1	2	-3	4	-3	-27	-17	·	·	·	·
CCOC(=O)C1=C(COC(=O)/C=C/c2ccccc2)NC(=O)NC1C (configuration not stated)	19	-28	4	-2	63*	4	25*	46	10	11
COc1cc(CN2C[C@@H](CO)O[C@@H](n3cnc4c(N5CCOCC5)ncnc43)C2)cc(OC)c1OC	2	·	·	8	-24	·	·	·	·	·
